The source made the active and inactive calls. No cut-off for these calls is given here.
Columns and labels:
HeLa [1] = assay: Antiproliferative activity against human HeLa cells after 48 hrs by MTT assay; format: functional
Procedure, shortened: (§1)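 Cells were seeded at 2 × 10^4 cells/mL, allowed to adhere 24 h, then exposed 48 h to a concentration series, with DMSO as control. MTT was added for 2 h at 37 °C, formazan dissolved in DMSO and OD read at 490 nm. GI50 is the concentration giving 50% viability loss versus DMSO; 8 replicates, at least two independent experiments, ± SD.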

MCF7 = assay: Antiproliferative activity against human MCF7 cells after 48 hrs by MTT assay; format: functional; conditions: MCF7, 48 h; procedure, shortened: as §1
HeLa [2] = assay: Antimitotic activity in human HeLa cells assessed as visible deffect in microtubule organization at 5 nM after 3 hrs by inverted microscopic analysis; format: functional, cell-based
Procedure, shortened: (§2)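 HeLa cells in DMEM with 10% fetal calf serum, pyruvate, bicarbonate and PSF were treated 3 h with compound solubilized in DMSO and prediluted in medium, or with 0.1% DMSO carrier. Cells were fixed in methanol at −20°C and blocked 1 h in PBS-5% BSA. They were stained overnight at 4°C for tubulin, Hec1 and Hoechst 33342, then imaged by epifluorescence with structured illumination.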

Bos taurus [3] = organism: Bos taurus; assay: Inhibition of purified bovine tubulin polymerization assessed as microtubule destabilization at 25 uM after 20 mins by fluorescence spectrophotometric analysis
Procedure, shortened: (§3)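 Purified bovine tubulin was incubated at 37 °C in buffer with 10% glycerol and 1 mM GTP, each agent in a separate run, against a 0.05% DMSO control. Polymerization was followed by fluorescence spectrophotometry for 20 min, reading every 15 s.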

Jurkat [4] = assay: Induction of apoptosis in human Jurkat cells assessed as cleavage of caspase 3 substrate DEVD-p-nitroanaline 2 hrs by spectrophotometric analysis; format: functional, cell-based
Procedure, shortened: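 Jurkat cells (RPMI-1640, 10% FBS) were treated at 0.1, 0.5 and 1 μM alongside DMSO control. Lysates from 1 × 10^6 cells were normalized by BCA protein assay, then incubated with DEVD-pNA substrate for 2 h at 37 °C. Read at 405 nm and expressed relative to DMSO set as one. Quadruplicates, repeated at least twice.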

Bos taurus [5] = organism: Bos taurus; assay: Inhibition of purified bovine tubulin polymerization assessed as microtubule destabilization at 3 uM after 20 mins by fluorescence spectrophotometric analysis relative to control; procedure, shortened: as §3
HeLa [6] = assay: Antimitotic activity in human HeLa cells assessed as disruption of interphase microtubule organization at 10 uM after 3 hrs by inverted microscopic analysis; format: functional, cell-based; procedure, shortened: as §2
HeLa [7] = assay: Antimitotic activity in human HeLa cells assessed as visible deffect in mitotic spindle formation at 10 uM after 3 hrs by inverted microscopic analysis; format: functional, cell-based; procedure, shortened: as §2
Jurkat [8] = assay: Induction of apoptosis in human Jurkat cells at 5 to 8 nM after 48 hrs by annexinV-propidium iodide staining based FITC analysis; format: functional, cell-based
Procedure, shortened: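 Jurkat cells plated at 2 × 10^5 cells/mL were exposed for 48 h across a concentration range. They were pelleted, resuspended in HHB containing CaCl2, propidium iodide and Annexin-V-FITC, and labelled 20 min at 37 °C. Annexin-V-positive cells were scored by flow cytometry as % apoptotic. Triplicates, repeated at least twice, ± SD.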

HeLa [9] = assay: Antimitotic activity in human HeLa cells assessed as disruption of interphase microtubule organization at 5 nM after 3 hrs by inverted microscopic analysis; format: functional, cell-based
Procedure, shortened: (§4)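 HeLa cells in DMEM with 10% fetal calf serum, pyruvate, bicarbonate and PSF were exposed for 3 h to compound diluted from DMSO stock into medium, carrier 0.1% DMSO. Cells were fixed in methanol at −20 °C, blocked 1 h in PBS with 5% BSA, then stained overnight at 4 °C with anti-tubulin, anti-Hec1 and Hoechst 33342. Imaged by epifluorescence microscopy with structured illumination.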

HeLa [10] = assay: Antimitotic activity in human HeLa cells assessed as disruption of mitotic microtubule organization at 5 nM after 3 hrs by inverted microscopic analysis; format: functional, cell-based; procedure, shortened: as §4
HeLa [11] = assay: Antimitotic activity in human HeLa cells assessed as nucleated microtubule at 10 uM after 3 hrs by inverted microscopic analysis; format: functional, cell-based; procedure, shortened: as §4

| SMILES | GI50 (HeLa [1]) | GI50 (MCF7) | further results |
| --- | --- | --- | --- |
| COc1cc(C2C3=C(COC3=O)Nc3c2ccc2[nH]ccc32)cc(OC)c1OC (racemic) | 19 nM | 22 nM |  |
| COc1cc(C2C3=C(COC3=O)Nc3[nH]ncc32)cc(Br)c1OC (racemic) | 750 nM | 250 nM |  |
| COc1cc2c(c(OC)c1OC)-c1ccc(OC)c(=O)cc1[C@@H](NC(C)=O)CC2 |  |  | Activity (HeLa [2]): inactive |
| Nc1cc2c(c3ccccc13)NC1=C(C(=O)OC1)C2c1cc(Br)cc(Br)c1 (racemic) | 21 nM | 16 nM |  |
| Cc1n[nH]c2c1C(c1cc(Br)cc(Br)c1)C1=C(COC1=O)N2 (racemic) | 75 nM | 75 nM |  |
| O=C1OCC2=C1C(c1cc(Br)cc(Br)c1)c1c(ccc3ccccc13)N2 (racemic) | 420 nM | 201 nM |  |
| Cc1n[nH]c2c1C(c1cncc(Br)c1)C1=C(COC1=O)N2 (racemic) | 3000 nM | 800 nM |  |
| O=C1OCC2=C1C(c1cccc(Br)c1)c1cn[nH]c1N2 (racemic) | 75 nM | 100 nM |  |
| COc1cc(C2C3=C(COC3=O)Nc3[nH]nc(C)c32)cc(Br)c1OC (racemic) | 750 nM | 1000 nM |  |
| O=C1OCC2=C1C(c1cc(Br)cc(Br)c1O)c1ccc3ccccc3c1N2 (racemic) | 18 nM | 21 nM |  |
| O=C1OCC2=C1C(c1cc(Br)cc(Br)c1)c1cn[nH]c1N2 (racemic) | 25 nM | 25 nM | inhibition (Bos taurus [3]): Active; Activity (Jurkat [4]): Active |
| O=C1OCC2=C1C(c1cc(Br)cc(Br)c1)c1ccc3c(O)cccc3c1N2 (racemic) | 21 nM | 23 nM |  |
| COc1cc(C2C3=C(COC3=O)Nc3c2ccc2ccc(O)cc32)cc(Br)c1OC (racemic) | 2 nM | 3 nM |  |
| CC(=O)O[C@H]1C(=O)[C@@]2(C)[C@H]([C@H](OC(=O)c3ccccc3)[C@]3(O)C[C@H](OC(=O)[C@H](O)[C@@H](NC(=O)c4ccccc4)c4ccccc4)C(C)=C1C3(C)C)[C@]1(OC(C)=O)CO[C@@H]1C[C@@H]2O |  |  | inhibition (Bos taurus [5]): inactive |
| O=C1OCC2=C1C(c1cc(Br)cs1)c1cn[nH]c1N2 (racemic) | 1150 nM | 740 nM |  |
| O=C1OCC2=C1C(c1cc(Br)ccc1O)c1cn[nH]c1N2 (racemic) | 50 nM | 25 nM |  |
| Cc1n[nH]c2c1C(c1cccc(Br)c1)C1=C(COC1=O)N2 (racemic) | 3000 nM | 4000 nM |  |
| COc1cc(C2C3=C(COC3=O)Nc3ccc4ccccc4c32)cc(OC)c1OC (racemic) | 540 nM | 121 nM |  |
| COc1cc(C2C3=C(COC3=O)Nc3c2ccc2ccccc32)cc(OC)c1OC (racemic) | 3 nM | 3 nM |  |
| Cc1n[nH]c2c1C(c1cc(Br)ccc1O)C1=C(COC1=O)N2 (racemic) | 300 nM | 250 nM |  |
| O=C1OCC2=C1C(c1cncc(Br)c1)c1ccc3ccccc3c1N2 (racemic) | 7 nM | 13 nM |  |
| O=C1OCC2=C1[C@@H](c1cc(Br)cc(Br)c1)c1ccc3ccccc3c1N2 | 19000 nM | 14000 nM |  |
| COc1cc(C2C3=C(COC3=O)Nc3c2ccc2c(O)cccc32)cc(OC)c1OC (racemic) | 3 nM | 3 nM |  |
| COc1cc([C@@H]2c3cc4c(cc3[C@H](O)[C@H]3COC(=O)[C@H]23)OCO4)cc(OC)c1OC [PODOFILOX] | 20 nM | 10 nM | inhibition (Bos taurus [3]): Active; Activity (HeLa [6]): inactive; Activity (Jurkat [4]): Active; Activity (HeLa [7]): Active |
| O=C1OCC2=C1C(c1cncc(Br)c1)c1cn[nH]c1N2 (racemic) | 75 nM | 15 nM |  |
| COc1cc(C2C3=C(COC3=O)Nc3cc4c(cc32)CCCC4)cc(OC)c1OC (racemic) | 18 nM | 19 nM |  |

| SMILES | GI50 (HeLa [1]) | GI50 (MCF7) | further results |
| --- | --- | --- | --- |
| O=C1OCC2=C1[C@H](c1cc(Br)cc(Br)c1)c1ccc3ccccc3c1N2 | 9 nM | 9 nM |  |
| O=C1OCC2=C1C(c1cc(Br)cc(Br)c1)c1ccc3ccccc3c1N2 (racemic) | 16 nM | 14 nM |  |
| O=C1OCC2=C1C(c1cc(Br)cs1)c1ccc3ccccc3c1N2 (racemic) | 3 nM | 3 nM |  |
| COc1cc(C2C3=C(COC3=O)Nc3[nH]nc(C)c32)cc(OC)c1OC (racemic) | 5000 nM | 5000 nM |  |
| O=C1OCC2=C1C(c1cc(Br)cc(Br)c1)c1cc3c(cc1N2)CCCC3 (racemic) | 100 nM | 70 nM |  |
| COc1cc(C2C3=C(COC3=O)Nc3nc(SC)nc(N)c32)cc(OC)c1OC (racemic) | 125 nM | 170 nM |  |
| COc1cc(C2C3=C(COC3=O)Nc3[nH]ncc32)cc(OC)c1OC (racemic) | 3000 nM | 250 nM |  |
| COc1cc(Br)cc(C2C3=C(COC3=O)Nc3c2ccc2ccc(O)cc32)c1O (racemic) | 6 nM | 3 nM |  |
| COc1cc(Br)cc(C2C3=C(COC3=O)Nc3[nH]ncc32)c1O (racemic) | 25 nM | 30 nM |  |
| COc1cc(Br)cc(C2C3=C(COC3=O)Nc3c2ccc2ccccc32)c1O (racemic) | 3 nM | 3 nM |  |
| O=C1OCC2=C1C(c1cc(Br)cc(Br)c1)c1c([nH][nH]c1=O)N2 (racemic) | > 10000 nM | > 10000 nM |  |
| O=C1OCC2=C1C(c1cc(Br)ccc1O)c1ccc3ccccc3c1N2 (racemic) | 3 nM | 3 nM |  |
| COc1cccc(C2C3=C(COC3=O)Nc3[nH]ncc32)c1O (racemic) | 2000 nM | 500 nM |  |
| O=C1OCC2=C1C(c1cc(Br)cc(Br)c1O)c1ccc3ccc(O)cc3c1N2 (racemic) | 7 nM | 3 nM |  |
| O=C1OCC2=C1C(c1cc(Br)cc(Br)c1)c1ccc3[nH]ccc3c1N2 (racemic) | 114 nM | 21 nM |  |
| O=C1OCC2=C1C(c1cncc(Br)c1)c1ccc3ccc(O)cc3c1N2 (racemic) | 3 nM | 3 nM |  |
| O=C1OCC2=C1C(c1cc(Br)cc(Br)c1)c1ccc3ccc(O)cc3c1N2 (racemic) | 6 nM | 3 nM |  |
| COc1cc(C2C3=C(COC3=O)Nc3[nH][nH]c(=O)c32)cc(OC)c1OC (racemic) | > 10000 nM | > 10000 nM |  |
| CSc1nc(N)c2c(n1)NC1=C(C(=O)OC1)C2c1cc(Br)cc(Br)c1 (racemic) | 561 nM | 1020 nM |  |
| O=C1OCC2=C1C(c1cc(Br)ccc1O)c1ccc3ccc(O)cc3c1N2 (racemic) | 3 nM | 3 nM |  |
| O=C1OCC2=C1C(c1cc(Br)cs1)c1ccc3ccc(O)cc3c1N2 (racemic) | 3 nM | 3 nM |  |
| COc1cc(Br)cc(C2C3=C(COC3=O)Nc3[nH]nc(C)c32)c1O (racemic) | 35 nM | 100 nM |  |
| COc1cc(C2C3=C(COC3=O)Nc3c2ccc2ccccc32)cc(Br)c1OC (racemic) | 3 nM | 3 nM |  |
| COc1cc(C2C3=C(COC3=O)Nc3c2ccc2ccc(O)cc32)cc(OC)c1OC (racemic) | 2 nM | 3 nM |  |
| O=C1OCC2=C1C(c1cc(Br)cc(Br)c1O)c1cn[nH]c1N2 (racemic) | 20 nM | 10 nM | Activity (Jurkat [8]): Active; Activity (HeLa [9]): Active; inhibition (Bos taurus [3]): Active; Activity (HeLa [10]): Active; Activity (HeLa [11]): Active; Activity (Jurkat [4]): Active |

— ChEMBL document CHEMBL1781902, “Anticancer properties of an important drug lead podophyllotoxin can be efficiently mimicked by diverse heterocyclic scaffolds accessible via one-step synthesis” (2011)
